# Columns and labels:
# [1] = system: CCKA receptor; test: CCKA receptor mediation of PKCθ T538 phosphorylation in pancreatic acini; type: cell-based, rat; conditions: preincubated 5 min, then CCK 10 nM for 1 min
# [2] = system: PKCθ / RafA; test: Co-IP association of PKCθ with RafA; type: cell-based, rat; conditions: CCK 10 nM or TPA 1 μM, 2.5 min, 3 independent experiments
# [3] = system: pT538 PKCθ; test: PKCθ immunofluorescence-cytochemistry; type: cell-based, rat; conditions: TPA 1 μM or CCK 10 nM, 10 minutes; 4 independent experiments
# Outline: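 Acini left untreated or given TPA 1 μM or CCK 10 nM for 10 min, then washed, fixed, permeabilized and cytocentrifuged onto poly-L-lysine slides. Labelled overnight at 4 °C with rabbit anti-pT538 PKCθ and mouse anti-E-cadherin (1:500), detected with Alexa 488/555 secondaries, nuclei stained with DAPI. Isotype-matched primary as negative control; 4 experiments.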
# [4] = system: PKCθ / RafB; test: Co-IP association of PKCθ with RafB; type: cell-based, rat
# Outline: (§1)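 Rat pancreatic acini are dispersed by collagenase and preincubated 2 hrs at 37 °C in HEPES (pH 7.45) incubation solution, then left unstimulated or given CCK (10 nM) or TPA (1 μM). Cells are lysed in CelLytic buffer with vanadate, PMSF and protease inhibitors. Lysate (750 μg/ml) is immunoprecipitated overnight at 4 °C with 4 μg anti-PKCθ plus protein G-agarose, PBS-washed, then analysed by SDS-PAGE/Western blot; ≥3 experiments.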
# [5] = system: PKCθ; test: PKCθ translocation to membranes; type: cell-based, rat; conditions: TPA, 5 min incubation; p<0.05; mean±S.E., 5 independent experiments
# Outline: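 Acini stimulated with CCK for 1 min or TPA for 5 min, then homogenized in Tris pH 7.5 buffer with EGTA/EDTA, vanadate, PMSF and protease inhibitors. The cleared supernatant was spun at 60,000×g for 30 min at 4 °C. The membrane pellet was washed, solubilized in Triton/deoxycholate buffer, sonicated and spun at 10,000×g. Western blot used anti-PKCθ; calpain and E-cadherin served as fraction markers. Results given as % control; 5 experiments.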
# [6] = system: PKCθ / MALT-1; test: Co-IP association of PKCθ with MALT-1; type: cell-based, rat; conditions: CCK 10 nM or TPA 1 μM, data not shown
# [7] = system: PKCθ (pT538) in pancreatic acini; test: PKCθ T538 phosphorylation in rat pancreatic acini; type: cell-based; conditions: 5 independent experiments; for stimulation of PKCθ phosphorylation (pT538), secretagogues: isolated rat pancreatic acini, 5 minutes, Western blot
# [8] = system: PKCθ / RafC; test: Co-IP association of PKCθ with RafC; type: cell-based, rat; conditions: CCK 10 nM or TPA 1 μM, 2.5 min, 3 independent experiments
# [9] = system: PKCθ / tubulin; test: Co-IP association of PKCθ with tubulin; type: cell-based, rat
# Outline: as §1
# [10] = system: PKD (pS744/748); test: PKD phosphorylation stimulated by CCK or TPA; type: cell-based, rat; conditions: TPA 1 μM, 5 min, no inhibitor; p<0.05
# Outline: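 Collagenase-dispersed rat acini preincubated 3 h ± 20 μM PKCθ pseudosubstrate, then CCK (10 nM, 2.5 min) or TPA (1 μM, 5 min), and lysed. Equal protein Western-blotted for pY311 PKCδ, pS744/748 PKD, pS338 RafC or pY416 Src, with total PKCθ and α/β tubulin as loading controls. Bands quantified by densitometry in the linear range. ≥3 experiments; mean±SEM; paired t-test.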
# [11] = system: PKCθ / Akt; test: Co-IP association of PKCθ with Akt; type: cell-based, rat; conditions: CCK 10 nM or TPA 1 μM, 2.5 min, 3 independent experiments
# [12] = system: PKCθ / Lyn; test: Co-IP association of PKCθ with Lyn; type: cell-based, rat; conditions: CCK 10 nM or TPA 1 μM, 2.5 min, 3 independent experiments
# [13] = system: PKCθ / p85 PI3K; test: Co-IP association of PKCθ with p85 PI3K; type: cell-based, rat
# Outline: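 Rat acini stimulated with CCK 10 nM or TPA 1 μM, then lysed in CelLytic buffer with vanadate, PMSF and protease inhibitors. Lysate (750 μg/ml) incubated overnight at 4 °C with 4 μg antibody and protein G-agarose. Immunoprecipitates washed with PBS, then analysed by SDS-PAGE and Western blotting.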
# [14] = system: PKCθ / 14-3-3γ; test: Co-IP association of PKCθ with 14-3-3γ; type: cell-based, rat; conditions: CCK 10 nM or TPA 1 μM, data not shown
# [15] = system: PKCθ / Cbl; test: Co-IP association of PKCθ with Cbl; type: cell-based, rat; conditions: CCK 10 nM or TPA 1 μM, data not shown
# [16] = system: pancreatic acini (amylase secretion); test: Amylase release from pancreatic acini; type: cell-based, rat; conditions: 15 minutes, basal 1.7±0.2, mean±S.E., 6 experiments
# Outline: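 Rat pancreatic acini from collagenase digestion; 2 h preincubation ± 20 μM PKCθ pseudosubstrate in HEPES-buffered (pH 7.45) standard incubation solution, then 15 min with secretagogue. Medium amylase measured with Phadebas reagent and expressed as % of total cellular amylase released during incubation. Means±S.E.; paired Student's t-test.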
# [17] = system: PKCθ (T538); conditions: ref [61]; cited from earlier work
# [18] = system: PKCθ; conditions: ref [62]; cited from earlier work
# [19] = system: CCKB receptors; test: CCKB receptor mediation of PKCθ T538 phosphorylation in pancreatic acini; type: cell-based, rat; conditions: 1 min, isolated acini, Western blot
# [20] = system: PKCθ; conditions: ref [56]; cited from earlier work
# [21] = system: PKCδ; conditions: ref [60]; cited from earlier work
compound,measurement,setting,value
"O=C(O)Cn1c(C(=O)Nc2nc(-c3ccccc3Cl)cs2)cc2ccccc21 [SR27897, 1-[[2-(4-(2-chlorophenyl)-thiazol-2-yl)aminocarbonyl]indolyl]acetic acid]","inhibition of CCK-stimulated PKCθ phosphorylation, CCKA receptor antagonists",[1],completely inhibited
"CCCCCCCCCCCCCC(=O)O[C@@H]1[C@@H](C)[C@@]2(O)[C@@H](C=C(CO)C[C@]3(O)C(=O)C(C)=C[C@@H]23)[C@H]2C(C)(C)[C@]12OC(C)=O [TPA, 12-O-tetradecanoylphobol-13-acetate]",association of PKCθ with RafA,[2],increase in the association
same,phosphoT538 PKCθ in the membrane (immunofluorescence),[3],"increased in the membrane in both cases (Panel B and C, Fig. 6, respectively), with the increase caused by TPA more prominent"
same,association of PKCθ with RafB,[4],"but not an association with p85 PI3K, PKD1, RafB"
same,membrane associated PKCθ,[5],189±59 % of control
same,association of PKCθ with MALT-1,[6],"but not with MALT-1, Bcl-10, 14-3-3γ or Cbl"
same,tmax of pT538 PKCθ phosphorylation,[7]; time course,1.60±0.06 min
same,"pT538 PKCθ phosphorylation, maximum at about 1 min","[7]; time course, 1 min, mean±S.E.",188±13 % of control
same,pT538 PKCθ phosphorylation at 30 min,"[7]; time course, 30 min, mean±S.E.",171±23 % of control
same,association of PKCθ with RafC,[8],increase in the association
same,association of PKCθ with tubulin,[9],"but not an association with p85 PI3K, PKD1, RafB, Bcl-10, Cbl, MALT-1, tubulin"
same,phosphorylation of PKD stimulated by TPA,[10],19.1±3.0 folds over control
same,association of PKCθ with Akt,[11],increase in the association
same,association of PKCθ with Lyn,[12],increase in the association
same,association of PKCθ with p85 PI3K,[13],but not an association with p85 PI3K
same,association of PKCθ with 14-3-3γ,[14],"but not with MALT-1, Bcl-10, 14-3-3γ or Cbl"
same,association of PKCθ with Cbl,[15],"but not with MALT-1, Bcl-10, 14-3-3γ or Cbl"
C[N+](C)(C)CCOC(N)=O [carbachol],"stimulation of PKCθ phosphorylation (pT538), secretagogues",[7],stimulated a significant increase
same,"Amylase secretion (% total), −PKCθ inhibitor",[16]; Carbachol 1 μM,6.8±0.7 % total
same,"Amylase secretion (% total), −PKCθ inhibitor",[16]; Carbachol 1 mM,6.2±0.7 % total
EGF: Epidermal growth factor,T538 PKCθ phosphorylation in A431 cells,[17],increases T538 PKCθ phosphorylation
IGF: insulin-like growth factor 1,PKCθ catalytic activity in rhabdomyosarcoma cell line,[18],increases PKCθ catalytic activity
bombesin,"stimulation of PKCθ phosphorylation (pT538), secretagogues",[7],stimulated a significant increase
gastrin,pT538 PKCθ phosphorylation by gastrin,[19],did not produce any increase
insulin: known pancreatic growth factor,PKCθ activation in myocytes,[20],able to increase PKCθ activation
secretin: gastrointestinal hormone that causes an increase in the cAMP,"stimulation of PKCθ phosphorylation (pT538), secretagogues",[7],Neither
vasoactive intestinal peptide [VIP],PKCδ activation in cortical astrocytes,[21],activates PKCδ
same,"stimulation of PKCθ phosphorylation (pT538), secretagogues",[7],Neither
same,"Amylase secretion (% total), −PKCθ inhibitor",[16]; VIP 10 nM,3.4±0.6 % total
